In the library only some 1.1% were active in any assay of this set; here they are far more common.
ERAP1 HTS inh: blocks human ERAP1 aminopeptidase activity; AID 652197; Q9NZ08; recombinant ERAP1, Leu-AMC fluorescence, 60 min; 340,000 compounds, 0.15% hits; inhibition, % at 10.7 µM;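 active = mean replicate inhibition of at least 30%, or all replicates individually reaching that 30% level; inactive = mean below 30% and not every replicate reaching it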;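 note: 0% = neutral control wells and 100% = L-leucinethiol positive control wells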
Rin1-Abl PPI inh: blocks binding of human Rin1 to Abl; inhibition, % at 7.35 µM; 360,000 compounds, 0.4% hits; P00519+Q13671; TR-FRET Rin1/Abl binding, biochemical; in the data active = inhibition above about 5%, passing the limit was not always enough
CAL PDZ FP-1: inhibitors of human CAL PDZ peptide binding | Q9HD26 | purified CAL PDZ, TMR-peptide fluorescence polarization, 1 h | inhibition, % at 24.9 µM | 300,000 compounds, 0.92% hits;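 active = mean inhibition of at least 30% with at least half of replicates also reaching 30%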;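 note: 0% = DMSO neutral control and 100% = excess unlabeled competitor peptide PRC23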
PDI turbidity: PDI (human) enzyme inhibition; 350,000 compounds, 0.052% hits; PDI insulin aggregation turbidity, A650, 90 min; P07237; inhibition, % at 10 µM;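 active = mean inhibition across replicates of 30% or more, whatever share of single replicates reach that level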
CAL PDZ FP-2: human CAL PDZ-peptide interaction inhibition. Q9HD26. purified CAL PDZ, TMR-peptide fluorescence polarization, 1 h. inhibition, % at 20 µM. 330,000 compounds, 0.02% hits. AID 504414;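 active = highest replicate inhibition of at least 40%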;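 note: plate controls were DMSO neutral control wells for no effect and unlabeled competitor peptide control wells for full effect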
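System: tagged CAL PDZ domain. Schedule: 1 h room-temperature incubation prior to read. Signal: fluorescence polarization (mP). Measure: percent inhibition from loss of millipolarization.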
ERp5 block: inhibitors of human ERp5. ERp5 insulin aggregation, absorbance 650 nm, 90 min. inhibition, % at 9.99 µM. 350,000 compounds, 0.05% hits. AID 651711;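 active = mean replicate inhibition above about 25%, with every replicate also reaching it, limit read from the data, passing the limit was not always enough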
Rin1-Abl confirm: Rin1-Abl interaction inhibition confirmation. shares compounds with Rin1-Abl PPI inh. 1,300 compounds, 49% hits. inhibition, % at 7.35 µM. TR-FRET Rin1-Abl binding, purified proteins
GFP quencher: quenches GFP fluorescence, counter-screen for Rin1-Abl inhibitors. shares compounds with Rin1-Abl PPI inh. inhibitors/quenchers counterscreen. inhibition, % at 6.75 µM. 1,300 compounds, 8.5% hits;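 note: ABL1-eGFP fusion protein alone without its partner RIN1-SBP; 0% = protein with vehicle and 100% = wells lacking protein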
GFP quench dose: counter-screen for Rin1-Abl inhibitors: GFP quenchers, dose response; shares compounds with Rin1-Abl PPI inh; GFP fluorescence interference/quenching counterscreen; IC50, µM; 230 tested, under 10 active; call rule not given here;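 note: ABL1-eGFP fusion protein alone without its RIN1 binding partner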
An asterisk follows results filed as active; / = not tested or not shown; ! = a repeat was not active. Cut-off read from the data, not from the text of the source, unless noted: active = inhibition above about 6.5%; inactive = the rest.

SMILES	ERAP1 HTS inh	Rin1-Abl PPI inh	CAL PDZ FP-1	PDI turbidity	CAL PDZ FP-2	ERp5 block	Rin1-Abl confirm	GFP quencher	others
CCOc1ccc(N(C(=O)c2snc(C(N)=O)c2N)C(C(=O)NC2CCCC2)c2ccncc2)cc1 (centres undefined)	4	7.6*	-7	-11	0	-2	3	0
Cc1cc(-c2ccccc2)nc(N/N=C/c2ccc(O)cc2O)n1	1	11*	0	-6	0	-9	11*	-2
O=C(N/N=C/c1ccc(O)c(O)c1)N/N=C/c1ccc(O)c(O)c1	9	49*	2	-21	2	2	63*	12*
O=C(NCC[C@@H]1CC[C@H](NC(=O)C2CCOCC2)[C@H](CO)O1)Nc1ccc(Cl)cc1	1	/	/	/	/	7	/	/
CC=Cc1ccc2n(c1=O)C[C@H]1[C@H](CO)[C@@H](C(=O)NCc3ccccc3)N(CCC(F)(F)F)[C@@H]21 (mixture of isomers)	8	/	/	/	/	-4	/	/
CCC1CCCCN1S(=O)(=O)c1ccc(NC(=O)c2cccs2)cc1 (centres undefined)	/	10*	-2	-2	-2	/	0	-1
O=C(OCc1nnc(-c2ccc(Cl)cc2)o1)c1ccc(O)cc1	-3	5	4	6	-1	-6	/	/
CCS(=O)(=O)c1ccc(N=Nc2ccc(O)c3ncccc23)c(OC)c1	-1	7	0	-4	2	0	/	/
Cc1noc(C)c1NC(=O)N(C)C[C@H]1Oc2ccc(NC(=O)CCC(F)(F)F)cc2C(=O)N([C@@H](C)CO)C[C@H]1C	0	/	/	/	/	-2	/	/
COc1ccc(N(C(=O)c2snc(C(N)=O)c2N)C(C(=O)NCc2ccccc2)c2ccc(F)cc2)c(OC)c1 (centres undefined)	-1	9.9*	-7	2	-3	1	11*	-3
C[C@@H]1CN([C@H](C)CO)C(=O)c2cc(NC(=O)Nc3ccc(F)cc3)ccc2O[C@H]1CN(C)C(=O)Nc1ccc2c(c1)OCO2	-1	/	/	/	/	1	/	/
CCCCc1cc(=O)oc2c(CN3CCCC3)c(O)c(Cl)cc12	/	-4	0	2	-1	/	/	/
COc1cccc(NC(=O)N2CC(=O)N3[C@@H](CO)[C@@H](c4ccc(C#CC5CCCCC5)cc4)[C@@H]3C2)c1	0	/	/	/	/	1	/	/
COc1ccc(NC(=O)Nc2ccc3c(c2)C(=O)N([C@H](C)CO)C[C@H](C)[C@H](CN(C)C(=O)Nc2cccc4ccccc24)OCCCC[C@H](C)O3)cc1	-1	/	/	/	/	4	/	/
CC(C)n1cc(CN2CCC(C(=O)Nc3cccc(-c4cscn4)c3)CC2)cn1	-2	11*	/	-3	-1	4	24*	1	GFP quench dose=>68
CC(=O)Nc1cccc(-c2ccnc3c2CC(C(=O)NCc2ccc(N(C)C)cc2)O3)c1 (centres undefined)	-2	17*	/	11	/	3	10*	1
NC(=O)C1CCN(CC(=O)Nc2ccccc2Sc2ccccc2)CC1	0	7.3*	0	6	-2	-2	11*	2
COc1ccc(C[C@H]2CN3C(=NC[C@@H]3Cc3ccc(O)cc3)N2C[C@H](C)NC(=O)c2ccc(C)c(Br)c2)cc1	/	9.4*	-3	27	-5	/	1	0
CN(C)CC(=O)N[C@H]1CC[C@@H](CC(=O)O)O[C@@H]1CO	0	/	/	/	/	0	/	/
CNC(=O)NC(=O)COC(=O)CCCSc1nc2ccccc2s1	1	0	-2	1	-1	3	/	/
COCC(=O)N1CC2(CCN(S(C)(=O)=O)CC2)c2c(n(C)c3cc(OC)ccc23)[C@@H]1CO	1	/	/	/	/	5	/	/
C[C@@H]1CN([C@H](C)CO)C(=O)c2cc(NC(=O)c3ccncc3)ccc2O[C@H]1CN(C)C(=O)Nc1ccccc1	2	/	/	/	/	-5	/	/
COCCCNc1nc2ccccc2nc1NS(=O)(=O)c1cccs1	/	14*	1	11	-1	/	-3	0
C[C@@H]1CN([C@@H](C)CO)C(=O)c2cc(NC(=O)C3CC3)ccc2O[C@@H]1CN(C)S(=O)(=O)c1cn(C)cn1	-3	/	/	/	/	0	/	/
C[C@H](CO)N1C[C@H](C)[C@@H](CN(C)Cc2ccc(-c3ccccc3)cc2)Oc2c(NC(=O)c3ccncc3)cccc2C1=O	6	22*	-1	13	0	4	27*	-3
SMILES	ERAP1 HTS inh	Rin1-Abl PPI inh	CAL PDZ FP-1	PDI turbidity	CAL PDZ FP-2	ERp5 block	Rin1-Abl confirm	GFP quencher	others
CCS(=O)(=O)Nc1ccc2c(c1)C(=O)N(C)[C@H]1CC[C@H](CC(=O)NCc3ccccc3F)O[C@@H]1CO2	-4	/	/	/	/	-4	/	/
C[C@@H]1O[C@@H](OC[C@H]2O[C@@H](Oc3c(-c4ccc(O)c(O)c4)oc4cc(O)cc(O)c4c3=O)[C@H](O)[C@@H](O)[C@@H]2O)[C@H](O)[C@H](O)[C@H]1O	2	15*	-2	58*	0	1	21*	2	GFP quench dose=>68
CN1CCN(c2ccc(CNC(=O)C3Cc4c(-c5ccc(Cl)cc5)ccnc4O3)cc2)CC1 (centres undefined)	4	15*	/	-11	/	-3	9.5*	1
Cc1cc(C)nc(SCC(=O)Nc2ccc(S(=O)(=O)N3CCCCC3)cc2)n1	/	6.3*	/	9	-1	/	4	0
Cc1ccc(NC2CCCN(C(=O)CN3C(=O)c4ccccc4C3=O)C2)cc1C (centres undefined)	4	9.8*	-1	3	-2	7	0	0
O=C1N(c2cccc(Cl)c2)C(c2ccccc2)N2CCCN12 (centres undefined)	/	17*	-1	0	-3	/	24*	-1	GFP quench dose=>68
CC(=O)Nc1cc2c(nc1C)nc(C)n2Cc1ccc(Br)cc1	/	18*	-1	-1	-2	/	22*	-4	GFP quench dose=>68
CO[C@H]1CN(C)C(=O)c2cc(NC(C)=O)ccc2OC[C@@H](C)N(C(=O)C2CCCCC2)C[C@@H]1C	-2	/	/	/	/	-1	/	/
Cc1ccc(-c2[nH]c3cc(C(=O)NCCCn4ccnc4)ccc3c(=O)c2O)cc1	7	19*	-3	15	0	1	11*	11*
CCOC(=O)N1CCN(C(=O)/C=C/c2ccc(OC)c(OC)c2)CC1	-2	-2	0	-3	0	2	/	/
COc1ccc(CN(C#N)c2nc(C)cc(C)n2)cc1	1	0	-2	0	-1	0	/	/
COc1cc(N)c2ncccc2c1Br	-2	13*	0	13	2	1	-3	2
C=CCc1ccccc1OCC(O)CN1CCN(c2ccccc2OC)CC1 (centres undefined)	0	7.4*!	0	-4	0	7	-1	0
COc1ccc(/C=N/NC(=O)Cn2c(Cc3ccc(OC)c(OC)c3)nc3ccccc32)cc1	/	14*	1	12	-2	/	19*	-2	GFP quench dose=>68
Cc1ccc(S(=O)(=O)Nc2ccc3c(c2)C(=O)N([C@@H](C)CO)C[C@H](C)[C@@H](CN(C)S(=O)(=O)c2cn(C)cn2)OCCCC[C@H](C)O3)cc1	-2	/	/	/	/	-4	/	/
C=CCC1Cc2c(Br)cccc2C(CC=C)N1 (centres undefined)	4	2	/	5	-2	-3	/	/
